In brackets after ≈: the same amount, converted by molar mass.
Key:
[1] = Compound was tested for the concentration of agent which reduces the supernatant protein concentration (tubulin, 1 mg/mL) by 50%; ED50/ED50taxol; assay type: functional
In short: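 Tubulin assembly assay with tubulin at 1 mg/mL, 15 min at 37 °C. Read-out is protein left in the supernatant. ED50 is the agent concentration that lowers supernatant protein by 50%. Value expressed as a ratio to the ED50 of taxol.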

P388 = assay: In vitro cytotoxicity against P388 (murine leukemia) cell line.; assay type: functional, cell-based; conditions: Mus musculus
In short: (§1)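 Inhibition of cell proliferation measured against untreated cells after 72 h incubation at 37 °C. Read-out by MTT colorimetric microtiter assay. IC50 taken as the agent concentration giving 50% inhibition of proliferation.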

A549 = assay: In vitro cytotoxicity against A549 (human lung carcinoma) cell line.; assay type: functional, cell-based; in short: as §1
HT-29 = assay: In vitro cytotoxicity against HT-29 (human colon adenocarcinoma) cell line.; assay type: functional, cell-based; in short: as §1
B16-F10 = assay: In vitro cytotoxicity against B16F10 (mouse melanoma) cell line.; assay type: functional, cell-based; in short: as §1

## CC(=O)O[C@@H]1C2=C(C)[C@@H](OC(=O)[C@H](O)[C@@H](NC(=O)OC(C)(C)C)C(C)O)C[C@@](O)([C@@H](OC(=O)c3ccccc3)[C@@H]3[C@]4(OC(C)=O)CO[C@@H]4C[C@H](O)[C@@]3(C)[C@H]1O)C2(C)C (mixture of isomers)
[1]
  Ratio: 1.2

## CC(=O)O[C@@H]1C2=C(C)[C@@H](OC(=O)[C@H](O)[C@@H](NC(=O)OC(C)(C)C)C(C)O)C[C@@](O)([C@@H](OC(=O)c3ccccc3)[C@@H]3[C@]4(OC(C)=O)CO[C@@H]4C[C@H](O)[C@@]3(C)[C@H]1O)C2(C)C (single isomer, unassigned) [listing 1 of 2 here]
P388
  IC50: > 0.1 µg/mL
A549
  IC50: > 0.1 µg/mL
HT-29
  IC50: > 100 ng/mL
B16-F10
  IC50: > 0.1 µg/mL

## CC(=O)O[C@@H]1C2=C(C)[C@@H](OC(=O)[C@H](O)[C@@H](NC(=O)OC(C)(C)C)C(C)O)C[C@@](O)([C@@H](OC(=O)c3ccccc3)[C@@H]3[C@]4(OC(C)=O)CO[C@@H]4C[C@H](O)[C@@]3(C)[C@H]1O)C2(C)C (single isomer, unassigned) [listing 2 of 2 here]
[1]
  Ratio: 0.8

## CC(=O)O[C@@H]1C2=C(C)[C@@H](OC(=O)[C@H](O)[C@H](COc3ccccc3)NC(=O)c3ccccc3)C[C@@](O)([C@@H](OC(=O)c3ccccc3)[C@@H]3[C@]4(OC(C)=O)CO[C@@H]4C[C@H](O)[C@@]3(C)[C@H]1O)C2(C)C
P388
  IC50: > 0.1 µg/mL
A549
  IC50: 0.092 µg/mL (≈ 0.104 µM)
[1]
  Ratio: 5.81
HT-29
  IC50: 39 ng/mL (≈ 0.044 µM)
B16-F10
  IC50: 0.084 µg/mL (≈ 0.0948 µM)

## CCCC[C@@H](NC(=O)OC(C)(C)C)[C@@H](O)C(=O)O[C@H]1C[C@@]2(O)[C@@H](OC(=O)c3ccccc3)[C@@H]3[C@]4(OC(C)=O)CO[C@@H]4C[C@H](O)[C@@]3(C)[C@@H](O)[C@H](OC(C)=O)C(=C1C)C2(C)C
P388
  IC50: > 0.1 µg/mL
A549
  IC50: > 0.1 µg/mL
[1]
  Ratio: 9.74
HT-29
  IC50: 67 ng/mL (≈ 0.0805 µM)
B16-F10
  IC50: > 0.1 µg/mL

## CC(=O)O[C@@H]1C2=C(C)[C@@H](OC(=O)[C@H](O)[C@@H](NC(=O)OC(C)(C)C)c3ccccc3)C[C@@](O)([C@@H](OC(=O)c3ccccc3)[C@@H]3[C@]4(OC(C)=O)CO[C@@H]4C[C@H](O)[C@@]3(C)[C@H]1O)C2(C)C
P388
  IC50: 0.0025 µg/mL (≈ 0.00293 µM)
A549
  IC50: 0.003 µg/mL (≈ 0.00352 µM)
[1]
  Ratio: 0.87
HT-29
  IC50: 0.16 ng/mL (≈ 0.000188 µM)
B16-F10
  IC50: 0.0004 µg/mL (≈ 0.00047 µM)

## C=C[C@H](NC(=O)OC(C)(C)C)[C@@H](O)C(=O)O[C@H]1C[C@@]2(O)[C@@H](OC(=O)c3ccccc3)[C@@H]3[C@]4(OC(C)=O)CO[C@@H]4C[C@H](O)[C@@]3(C)[C@@H](O)[C@H](OC(C)=O)C(=C1C)C2(C)C
P388
  IC50: 0.016 µg/mL (≈ 0.02 µM)
A549
  IC50: 0.0011 µg/mL (≈ 0.00137 µM)
[1]
  Ratio: 0.92
HT-29
  IC50: 1.8 ng/mL (≈ 0.00224 µM)
B16-F10
  IC50: 0.0044 µg/mL (≈ 0.00549 µM)

## CC(=O)O[C@@H]1C2=C(C)[C@@H](OC(=O)[C@H](O)[C@@H](NC(=O)OC(C)(C)C)[C@H](O)CO)C[C@@](O)([C@@H](OC(=O)c3ccccc3)[C@@H]3[C@]4(OC(C)=O)CO[C@@H]4C[C@H](O)[C@@]3(C)[C@H]1O)C2(C)C
P388
  IC50: > 0.1 µg/mL
A549
  IC50: > 0.1 µg/mL
[1]
  Ratio: 2.71
HT-29
  IC50: > 100 ng/mL
B16-F10
  IC50: > 0.1 µg/mL

## CC(=O)O[C@@H]1C2=C(C)[C@@H](OC(=O)[C@H](O)[C@@H](NC(=O)OC(C)(C)C)C3CCCCC3)C[C@@](O)([C@@H](OC(=O)c3ccccc3)[C@@H]3[C@]4(OC(C)=O)CO[C@@H]4C[C@H](O)[C@@]3(C)[C@H]1O)C2(C)C
P388
  IC50: 0.014 µg/mL (≈ 0.0163 µM)
A549
  IC50: 0.0065 µg/mL (≈ 0.00758 µM)
[1]
  Ratio: 0.57
HT-29
  IC50: 5 ng/mL (≈ 0.00583 µM)
B16-F10
  IC50: 0.0057 µg/mL (≈ 0.00664 µM)

## CC[C@H](NC(=O)OC(C)(C)C)[C@@H](O)C(=O)O[C@H]1C[C@@]2(O)[C@@H](OC(=O)c3ccccc3)[C@@H]3[C@]4(OC(C)=O)CO[C@@H]4C[C@H](O)[C@@]3(C)[C@@H](O)[C@H](OC(C)=O)C(=C1C)C2(C)C
P388
  IC50: 0.011 µg/mL (≈ 0.0137 µM)
A549
  IC50: 0.00083 µg/mL (≈ 0.00103 µM)
[1]
  Ratio: 0.61
HT-29
  IC50: 1.4 ng/mL (≈ 0.00174 µM)
B16-F10
  IC50: 0.0032 µg/mL (≈ 0.00398 µM)

## CC(=O)O[C@@H]1C2=C(C)[C@@H](OC(=O)[C@H](O)[C@@H](NC(=O)OC(C)(C)C)[C@H]3COC(C)(C)O3)C[C@@](O)([C@@H](OC(=O)c3ccccc3)[C@@H]3[C@]4(OC(C)=O)CO[C@@H]4C[C@H](O)[C@@]3(C)[C@H]1O)C2(C)C
P388
  IC50: > 0.1 µg/mL
A549
  IC50: > 0.1 µg/mL
[1]
  Ratio: 7.91
HT-29
  IC50: > 100 ng/mL
B16-F10
  IC50: 0.086 µg/mL (≈ 0.0982 µM)

## CC(=O)O[C@@H]1C2=C(C)[C@@H](OC(=O)[C@H](O)[C@H](C)NC(=O)OC(C)(C)C)C[C@@](O)([C@@H](OC(=O)c3ccccc3)[C@@H]3[C@]4(OC(C)=O)CO[C@@H]4C[C@H](O)[C@@]3(C)[C@H]1O)C2(C)C
P388
  IC50: 0.043 µg/mL (≈ 0.0544 µM)
A549
  IC50: 0.015 µg/mL (≈ 0.019 µM)
[1]
  Ratio: 1.08
HT-29
  IC50: 8.3 ng/mL (≈ 0.0105 µM)
B16-F10
  IC50: 0.019 µg/mL (≈ 0.0241 µM)

## CC(=O)O[C@@H]1C2=C(C)[C@@H](OC(=O)[C@H](O)[C@H](Cc3ccccc3)NC(=O)OC(C)(C)C)C[C@@](O)([C@@H](OC(=O)c3ccccc3)[C@@H]3[C@]4(OC(C)=O)CO[C@@H]4C[C@H](O)[C@@]3(C)[C@H]1O)C2(C)C
P388
  IC50: > 0.1 µg/mL
A549
  IC50: > 0.1 µg/mL
[1]
  Ratio: > 17.1
HT-29
  IC50: > 100 ng/mL
B16-F10
  IC50: > 0.1 µg/mL

## CC(=O)O[C@@H]1C2=C(C)[C@@H](OC(=O)[C@H](O)[C@H](CC(C)C)NC(=O)OC(C)(C)C)C[C@@](O)([C@@H](OC(=O)c3ccccc3)[C@@H]3[C@]4(OC(C)=O)CO[C@@H]4C[C@H](O)[C@@]3(C)[C@H]1O)C2(C)C
P388
  IC50: 0.00036 µg/mL (≈ 0.000433 µM)
A549
  IC50: 0.00012 µg/mL (≈ 0.000144 µM)
[1]
  Ratio: 0.95
HT-29
  IC50: 0.38 ng/mL (≈ 0.000457 µM)
B16-F10
  IC50: 0.0009 µg/mL (≈ 0.00108 µM)

## CCCC[C@H](NC(=O)OC(C)(C)C)[C@@H](O)C(=O)O[C@H]1C[C@@]2(O)[C@@H](OC(=O)c3ccccc3)[C@@H]3[C@]4(OC(C)=O)CO[C@@H]4C[C@H](O)[C@@]3(C)[C@@H](O)[C@H](OC(C)=O)C(=C1C)C2(C)C
P388
  IC50: 0.018 µg/mL (≈ 0.0216 µM)
A549
  IC50: 0.0095 µg/mL (≈ 0.0114 µM)
[1]
  Ratio: 2.15
HT-29
  IC50: 8.8 ng/mL (≈ 0.0106 µM)
B16-F10
  IC50: 0.0097 µg/mL (≈ 0.0117 µM)

## CC(=O)O[C@@H]1C2=C(C)[C@@H](OC(=O)[C@H](O)[C@@H](NC(=O)OC(C)(C)C)c3cscn3)C[C@@](O)([C@@H](OC(=O)c3ccccc3)[C@@H]3[C@]4(OC(C)=O)CO[C@@H]4C[C@H](O)[C@@]3(C)[C@H]1O)C2(C)C
P388
  IC50: 0.0014 µg/mL (≈ 0.00163 µM)
A549
  IC50: 0.0063 µg/mL (≈ 0.00733 µM)
[1]
  Ratio: 1.36
HT-29
  IC50: 0.92 ng/mL (≈ 0.00107 µM)
B16-F10
  IC50: 0.0003 µg/mL (≈ 0.000349 µM)

## COC[C@H](NC(=O)c1ccccc1)[C@@H](O)C(=O)O[C@H]1C[C@@]2(O)[C@@H](OC(=O)c3ccccc3)[C@@H]3[C@]4(OC(C)=O)CO[C@@H]4C[C@H](O)[C@@]3(C)[C@@H](O)[C@H](OC(C)=O)C(=C1C)C2(C)C
P388
  IC50: > 0.1 µg/mL
A549
  IC50: > 0.1 µg/mL
[1]
  Ratio: 3.14
HT-29
  IC50: 79 ng/mL (≈ 0.0959 µM)
B16-F10
  IC50: > 0.1 µg/mL

## CCCCC[C@H](NC(=O)OC(C)(C)C)[C@@H](O)C(=O)O[C@H]1C[C@@]2(O)[C@@H](OC(=O)c3ccccc3)[C@@H]3[C@]4(OC(C)=O)CO[C@@H]4C[C@H](O)[C@@]3(C)[C@@H](O)[C@H](OC(C)=O)C(=C1C)C2(C)C
P388
  IC50: 0.016 µg/mL (≈ 0.0189 µM)
A549
  IC50: 0.012 µg/mL (≈ 0.0142 µM)
[1]
  Ratio: 2
HT-29
  IC50: 16 ng/mL (≈ 0.0189 µM)
B16-F10
  IC50: 0.014 µg/mL (≈ 0.0165 µM)

## CC(=O)O[C@@H]1C2=C(C)[C@@H](OC(=O)[C@H](O)[C@@H](NC(=O)c3ccccc3)c3ccccc3)C[C@@](O)([C@@H](OC(=O)c3ccccc3)[C@@H]3[C@]4(OC(C)=O)CO[C@@H]4C[C@H](O)[C@@]3(C)[C@H]1O)C2(C)C
P388
  IC50: 0.053 µg/mL (≈ 0.0619 µM)
A549
  IC50: 0.019 µg/mL (≈ 0.0222 µM)
[1]
  Ratio: 0.86
HT-29
  IC50: 80 ng/mL (≈ 0.0935 µM)
B16-F10
  IC50: 0.025 µg/mL (≈ 0.0292 µM)

Source: ChEMBL document CHEMBL1127617, “Synthesis and biological evaluation of C-3'-modified analogs of 9(R)-dihydrotaxol” (J Med Chem, 1994)
